# Screening results: PubChem BioAssay, Johns Hopkins Ion Channel Center
# TRPC6 activator – activates the mouse TRPC6 cation channel; Q61143; HEK293-TRPC6 membrane potential dye fluorescence; hits give high values; B-score at 10 µM; 310,000 compounds, 0.13% hits;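 active = B-score of the integrated fluorescence ratio above library mean plus 3 SD, and starting fluorescence ratio within library mean plus 5 SD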;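 note: higher score means more depolarization so channel activation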
# TRPC4 block – blocks the mouse TRPC4 cation channel; Q9QUQ5; HEK293 TRPC4beta/mu-opioid, DAMGO-evoked Fluo4 calcium flux; hits give low values; B-score at 10 µM; 300,000 compounds, 0.39% hits; AID 2247;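 active = B-score over 3 SD under the library average, no early fluorescence shift, positive overall ratio signal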
#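 Material: HEK293 cells with stable TRPC4beta plus mu-opioid receptor expression / Probe or stimulus: DAMGO in two steps, submaximal then maximal / Compound: single concentration per test compound / Technique: kinetic Fluo4 fluorescence imaging of calcium influx / Read-out: per-well B score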
# TRPC6 inhibitor – inhibitors of mouse TRPC6 channel; HEK293-TRPC6, membrane potential dye, ACh-evoked depolarization; hits give low values; B-score at 10 µM; 310,000 compounds, 1.1% hits; Q61143; AID 2553;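 active = B-score under library mean minus 3 SD, initial fluorescence not abnormally high, positive integrated signal ratio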;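 note: B-score derived from integrated fluorescence ratio over the kinetic read; more negative B-score means stronger inhibition of depolarization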
# TRPC4 potent – allosterically enhances the mouse TRPC4 cation channel; Q9QUQ5; HEK293 TRPC4beta/mu-opioid, DAMGO EC20, Fluo-4 Ca2+ flux; hits give high values; B-score at 10 µM; 310,000 compounds, 0.42% hits; AID 2227;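 active = B-score of calcium response area above 5 SD of library B-scores, with initial fluorescence ratio within 5 SD of library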;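 note: B-score of integrated fluorescence ratio over time as area under calcium response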
# TRPC4 act – TRPC4 (mouse) channel activation; AID 2237; B-score at 10 µM; HEK293 TRPC4beta/mu-opioid, Fluo4 calcium fluorescence; hits give high values; Q9QUQ5; 310,000 compounds, 0.49% hits;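 active = B-score above 5 SD of library B-scores, and initial fluorescence ratio not above library mean plus 5 SD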;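 note: positive B-score marks a calcium rise read as TRPC4 activation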
#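 Assay system: HEK293 cells stably co-expressing mouse TRPC4beta and mu-opioid receptor / Timing: Fluo4 dye loading 45 min at room temperature, 110 s recording / Signal: Fluo4 calcium-sensitive dye fluorescence, kinetic, 1 Hz baseline / Read-out: integrated baseline-normalised fluorescence ratio, converted to per-well B score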
# An asterisk follows results filed as active; i = inactive. The list is not random: actives were taken first. Their share in the collection is about 2.3%.
SMILES,TRPC6 activator,TRPC4 block,TRPC6 inhibitor,TRPC4 potent,TRPC4 act
C=CCc1cc(Cl)ccc1OCCCNC(C)C,i,i,i,i,i
COc1cccc(-c2nn(C)c3sc(C(=O)NCCCN(C)Cc4ccccc4)cc23)c1,i,i,i,i,57*
CCCCCCCCCCOC(=O)Cn1c(COc2ccccc2C)[n+](C)c2ccccc21,i,-6*,i,i,i
COc1cccc(C(=O)NC2CCCN(C3Cc4ccccc4C3)C2)c1OC (configuration not stated),i,i,i,i,90*
Cc1sc2ncnc(SCC(=O)N(C)C3CCS(=O)(=O)C3)c2c1C (configuration not stated),i,i,i,34*,i
O=c1onc(-c2cccnc2)n1-c1ccccc1F,i,i,i,i,i
CN1CCN(c2nc3c(c(=O)n(C)c(=O)n3C)n2CC(=O)C23CC4CC(CC(C4)C2)C3)CC1,i,-6*,i,i,i
COCCn1c(N)c(Sc2ccc([N+](=O)[O-])cc2)c(=O)[nH]c1=O,i,i,i,i,i
COc1ccc([N+](=O)[O-])cc1NCc1ccco1,i,-6*,i,i,i
CCOC(=O)c1c(NC(=O)C2CCCO2)sc(C)c1C (configuration not stated),i,i,i,i,i
COc1cc(CNCc2ccccn2)ccc1OCC(=O)NC1CCCCC1,i,i,i,i,i
O=C(NNC(=O)C1C2C=CC(C2)C1C(=O)O)c1cc(Cl)ccc1O (configuration not stated),i,i,i,i,i
C/C(=N\NC(=O)c1nnn(-c2nonc2N)c1CN1CCCCC1)c1ccccc1O,i,i,i,i,i
O=C(CCC(=O)NNc1nc2ccccc2c2nc(-c3ccccc3)nn12)NCCCN1CCOCC1,i,i,i,i,i
NC1=NC[C@H](Cc2ccc(O)cc2)N1CC1CCCCC1,i,i,i,i,76*
COc1ccc(Cn2nnnc2C(c2cc3cc(C)ccc3[nH]c2=O)N2CCN(C)CC2)cc1 (configuration not stated),i,-7*,i,i,i
CCN(CC)C(=O)Cn1cc(S(=O)(=O)CC(=O)N2CCOCC2)c2ccccc21,i,i,i,i,i
COc1ccc(C[C@H]2CN3C(=NC[C@@H]3Cc3ccccc3)N2CCNC(=O)c2ccc(C)c(Br)c2)cc1,i,i,i,i,48*
Cc1ccc(Nc2cc(C)nc3ccc(C)cc23)cc1,i,-6*,i,i,i
O=C(CN(Cc1ccccc1F)C(=O)c1csnn1)NCc1ccc2c(c1)OCO2,i,i,i,i,i
Cc1ccc(C(=O)Nc2nc(-c3ccccc3)c(-c3ccccc3)o2)cc1,i,i,i,i,i
O=C(c1ccccc1)N(Cc1ccc(F)cc1)Cc1nc2ccccc2c(=O)[nH]1,i,i,i,12*,i
Cc1cc(Br)ccc1OCCN1CCCC1,i,i,i,15*,i
COc1ccc(OC)c(Nc2cc(-c3ccccc3)nc(N)n2)c1,i,-7*,-5.4*,i,i
CCCCN(C)CCNC(=S)Nc1ccc2nc(N3CCN(CC)CC3)cc(C)c2c1,i,i,i,16*,i
SMILES,TRPC6 activator,TRPC4 block,TRPC6 inhibitor,TRPC4 potent,TRPC4 act
CC(Oc1ccc(Br)cc1)C(=O)Nc1ccc(S(=O)(=O)N(C)C2CCN(C)CC2)cc1 (configuration not stated),i,i,i,i,63*
CC(OC(=O)CN1C(=O)c2ccccc2C1=O)C(=O)N(C)c1ccccc1 (configuration not stated),i,i,i,i,i
NC(N)=NN=C1CCCCCCCCCCC1,i,i,i,i,49*
NC(=O)NCCN1CCN(c2ncc(C(F)(F)F)cc2Cl)CC1,i,i,i,15*,i
CN(C)C(CNC(=S)Nc1cccc(Cl)c1)c1ccccc1 (configuration not stated),i,i,i,i,220*
CC1(C)c2[nH]c3ccccc3c2C[C@@H]2C(=O)N(Cc3ccccc3)C(=O)N21,i,i,i,i,i
Clc1ccc2[nH]c3c(c2c1)CNCC3,i,i,i,19*,i
CCOC(=O)C1C(=O)C=C(c2ccc(C)cc2)CC1c1cccc([N+](=O)[O-])c1 (configuration not stated),i,i,i,24*,i
Cc1cc(OCc2cc(C(=O)NCCN3CCCCC3CO)no2)cc(C)c1Cl (configuration not stated),i,-7*,i,i,i
O=C(C1CCCN(Cc2ccncc2)C1)N1CCc2ccccc2C1 (configuration not stated),i,i,i,i,164*
CCOC(=O)CC(NC(=O)c1cc2cccc(OC)c2oc1=O)c1cccc([N+](=O)[O-])c1 (configuration not stated),i,i,i,i,i
COC(=O)c1ccccc1NC(=O)CN1CCN(C23CC4CC(CC(C4)C2)C3)CC1,20*,i,i,i,i
O=C(NCc1ccco1)C1CCCN(c2nnc(-n3cccc3)s2)C1 (configuration not stated),i,i,i,i,i
COc1ccc(CCN2C(=S)N(C)C(=O)C2CC(=O)Nc2ccc(F)cc2)cc1 (configuration not stated),i,i,i,i,120*
CCn1cnc2c(oc3ccccc32)c1=O,i,i,i,i,i
Cc1cc(C)c(CN2CCN(Cc3ccc(C)o3)C(CCO)C2)c(-n2cccn2)c1 (configuration not stated),i,i,i,i,77*
Cc1ccc(-c2cc(Cc3ccccc3)c(=O)[nH]n2)cc1,i,i,i,i,i
Cc1cc(C)c(C(=O)c2ccc(C(=O)NC(C)(C)C)cc2)c(C)c1,i,i,i,i,i
COc1ccc(C(CNC(=O)c2cccc(NS(=O)(=O)c3ccc(C)c(F)c3)c2)N(C)C)cc1 (configuration not stated),i,i,i,i,81*
OCC1(CCc2ccccc2)CCN(Cc2cc(F)ccc2-n2cccn2)CC1,i,i,i,i,82*
C=CCNC(=O)NC(=O)COC(=O)/C(C#N)=C/c1ccc(OC)cc1,i,i,i,i,i
Clc1ccc(-c2csc3ncnc(NCCN4CCOCC4)c23)cc1,i,-5*,i,i,i
Cc1ccc(N/C(N)=N/c2nc(C)cc(C)n2)cc1,i,i,i,i,i
